Test results taken from article PMC4423805 (Science (New York, N.Y.), 2015).

Assays:
[1] = molecular target: CBFβ-SMMHC binding to the RUNX1 Runt domain; experiment: FRET assay of CBFβ-SMMHC binding to RUNX1 Runt domain; settings: read-out: FRET IC50; 10 nM Cerulean-Runt domain and 10 nM Venus-CBFβ-SMMHC
Procedure, shortened: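 FRET binding assay with 10 nM Cerulean-RUNX1 Runt domain and 10 nM Venus-CBFβ-SMMHC titrated with test compound. Read-out is the emission intensity ratio at 525/474 nm. Untagged CBFβ (100 and 1000 nM) served as a dissociation reference. IC50 was fitted from the mean and SD of three independent measurements.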

[2] = Pharmacokinetics in mouse plasma; type: in vivo
Runt domain = experiment: 15N-1H HSQC / STD NMR binding to Runt domain
CBFβ = experiment: 15N-1H HSQC / STD NMR binding to CBFβ; settings: upon addition of compound
[3] = Stability in liver microsomes; type: in vitro ADME
[4] = tested on: primary human inv(16) AML samples; experiment: Colony-forming units, primary inv; type: cell-based
Procedure, shortened: (§1)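 Colony-forming unit assays on CD34+ purified primary human cells treated with the test compound at set concentrations (5 and 10 μM cited for inv(16) samples): inv(16) AML, normal-karyotype AML, or cord blood. Colonies are expressed as percent of DMSO vehicle control. Assays were run in triplicate, with SD; significance by unpaired t-test.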

[5] = tested on: primary human AML samples with normal karyotype; experiment: Colony-forming units, normal karyotype AML samples; type: cell-based
Procedure, shortened: as §1

[6] = tested on: RUNX1 occupancy at RUNX3, CSF1R, and CEBPA promoters; experiment: Chromatin immunoprecipitation of RUNX1 occupancy, U937 cells; type: cell-based, human; settings: inv(16)-negative U937 cells, 1 μM
Procedure, shortened: (§2)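 Chromatin immunoprecipitation of RUNX1 at the RUNX3, CSF1R and CEBPA loci in ME-1 and U937 cells treated with 1 μM test compound for 6 hours. Occupancy is expressed as fold enrichment relative to DMSO-treated cells. Data are means of triplicate experiments with SD; significance by unpaired t-test.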

CBFβ-SMMHC-RUNX1 binding = experiment: Coimmunoprecipitation of CBFβ-SMMHC-RUNX1 in ME-1 cells; type: cell-based, human; settings: 1 μM, 6 hours
Procedure, shortened: (§3)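 ME-1 cells treated with 1 μM test compound for 3 and 6 hours. RUNX1 association with CBFβ and with CBFβ-SMMHC was assessed by coimmunoprecipitation, and binding was quantified from three experiments.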

[7] = tested on: expression of RUNX3, CSF1R, and CEBPA; experiment: qRT-PCR expression of RUNX1 target genes, ME-1 cells; type: cell-based, human; settings: 6 or 12 hours
Procedure, shortened: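 qRT-PCR of RUNX3, CSF1R, CEBPA and control gene PIN1 in ME-1 and U937 cells treated with 1 μM test compound for 6 and 12 hours. Expression is normalized to the DMSO control group. Data are means of triplicate experiments with SD; significance by unpaired t-test.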

ME-1 cells = experiment: Annexin V and 7AAD viability staining, ME-1; type: cell-based, human; settings: read-out: ME-1 cell growth IC50, 48 hours
Procedure, shortened: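 ME-1 inv(16) cells exposed to the test compound across a dose range for 48 hours, then scored by annexin V and 7AAD viability staining. Values are normalized to the DMSO-treated group. Each point is the mean of triplicate experiments, with SD.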

[8] = tested on: 11 human leukemia cell lines; experiment: Panel of 11 human leukemia cell lines; type: cell-based
[9] = tested on: normal human bone marrow cells; experiment: MTT assay, normal human bone marrow cells; type: cell-based; settings: read-out: IC50 in normal human bone marrow cells, 48 hours
Procedure, shortened: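 Normal human bone marrow cells treated with a dose range of test compound for 48 hours and assessed by MTT conversion. Values are normalized to the DMSO-treated group. Each point is the mean of triplicate experiments, with SD.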

CBFβ-RUNX1 binding = experiment: Coimmunoprecipitation of CBFβ-RUNX1 in ME-1 cells; type: cell-based, human; settings: 1 μM
Procedure, shortened: as §3

CBFβ-SMMHC = experiment: Isothermal titration calorimetry; type: binding; settings: read-out: dissociation constant (KD), ITC
Chain of CBFβ-SMMHC (Q13951 1-165 limits assumed): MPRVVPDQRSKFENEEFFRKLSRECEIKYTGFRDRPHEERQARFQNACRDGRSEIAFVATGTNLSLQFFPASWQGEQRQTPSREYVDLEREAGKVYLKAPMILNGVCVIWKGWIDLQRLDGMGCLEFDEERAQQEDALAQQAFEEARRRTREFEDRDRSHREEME

[10] = tested on: Cbfb+/MYH11:Ras+/G12D leukemic cells; experiment: inv; type: in vivo, mouse; settings: 200 mg/kg of body weight per day for 10 days, days 5 to 15 posttransplantation
Procedure, shortened: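 Mice (n = 11 per group) were transplanted with 2 × 10^3 Cbfb+/MYH11;Ras+/G12D leukemic cells. After 5 days for engraftment, they received DMSO vehicle or 200 mg/kg/day test compound for 10 days (days 5–15 post-transplant). Disease latency was followed by Kaplan-Meier survival.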

[11] = tested on: primary human AML samples with normal karyotype; experiment: Viability; type: cell-based; settings: 48 hours
Procedure, shortened: (§4)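 Primary human AML cells treated with test compound at set concentrations for 48 hours, and viability read by annexin V/7AAD relative to DMSO vehicle. Inv(16) material comprised four CD34+ purified samples; normal-karyotype AML samples were used as given. Each sample was the average of duplicate treatments, with mean and SD across samples.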

[12] = tested on: primary human inv(16) AML samples; experiment: Viability; type: cell-based; settings: 48 hours, 5 and 10 μM
Procedure, shortened: as §4

[13] = tested on: RUNX1 occupancy at RUNX3, CSF1R, and CEBPA promoters; experiment: Chromatin immunoprecipitation of RUNX1 occupancy, ME-1 cells; type: cell-based, human; settings: 6 hours
Procedure, shortened: as §2

[14] = tested on: RUNX1, CBFβ, and CBFβ-SMMHC; experiment: Protein stability of RUNX1, CBFβ and CBFβ-SMMHC; type: cell-based
CD34+ cord blood cells = experiment: Colony-forming units, CD34+ cord blood cells; type: cell-based, human
Procedure, shortened: as §1

[15] = Toxicity after 7 days of administration; type: in vivo
[16] = molecular target: RUNX1, endogenous in ME-1 cells (human (endogenous in ME-1)) (UniProt Q01196); experiment: co-IP
Chain of RUNX1, endogenous in ME-1 cells (human (endogenous in ME-1)) (Q01196 whole entry): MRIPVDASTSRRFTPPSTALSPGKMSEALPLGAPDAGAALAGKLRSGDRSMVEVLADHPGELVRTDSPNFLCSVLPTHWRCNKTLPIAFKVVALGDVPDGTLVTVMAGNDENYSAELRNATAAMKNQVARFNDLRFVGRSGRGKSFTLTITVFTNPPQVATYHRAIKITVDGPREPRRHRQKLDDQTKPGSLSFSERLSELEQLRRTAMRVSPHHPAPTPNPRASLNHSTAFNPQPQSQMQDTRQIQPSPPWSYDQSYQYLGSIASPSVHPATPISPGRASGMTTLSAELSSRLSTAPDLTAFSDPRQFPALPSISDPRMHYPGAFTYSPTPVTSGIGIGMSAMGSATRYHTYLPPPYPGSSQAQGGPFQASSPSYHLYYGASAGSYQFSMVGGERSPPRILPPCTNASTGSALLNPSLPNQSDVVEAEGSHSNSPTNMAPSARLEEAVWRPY

**Q.** Which results are given for COc1ccc2nc(-c3ccccn3)[nH]c2c1 [AI-4-57]?
**A.** IC50 [1]: 22000 ± 8000 nM; half-life (t½) [2]: 0.617 h; interaction with Runt domain by NMR (Runt domain): No interaction was observed; chemical shift changes in HSQC spectrum of CBFβ (CBFβ): chemical shift perturbations

**Q.** With FC(F)(F)Oc1ccc2nc(-c3ccccn3)[nH]c2c1 [AI-10-47] as the compound, how does the “stability in liver microsomes” value [3] read?
**A.** The value was “reduced the metabolic liability”.

**Q.** What about the “change in CFUs of inv(16) AML cells” value [4] of the same compound?
**A.** The value was “no change”.

**Q.** And the IC50 [1]?
**A.** Its IC50 is 2000 ± 30 nM.

**Q.** Which “change in CFUs of AML cells with normal karyotype” value [5] does the source give for AI-10-49 here?
**A.** The value was “no change”.

**Q.** And the “RUNX1 occupancy increase in U937 cells” value [6]?
**A.** The value was “Neither”.

**Q.** And the “dissociation of RUNX1 from CBFβ-SMMHC” value (CBFβ-SMMHC-RUNX1 binding)?
**A.** The value was 90%.

**Q.** And the “expression of RUNX3, CSF1R, and CEBPA” value ([7]; 1 μM)?
**A.** Its value is “increased expression”.

**Q.** What about the “expression of control gene PIN1” value [7] of the same compound?
**A.** The value was “no effect”.

**Q.** And the “inhibition of CFUs of inv(16) AML cells” value ([4]; 5 μM)?
**A.** The value was 40%.

**Q.** What about the “inhibition of CFUs of inv(16) AML cells” value ([4]; 10 μM) of the same compound?
**A.** Its value is 60%.

**Q.** And the IC50 (ME-1 cells)?
**A.** Its IC50 is 600 nM.

**Q.** What about the “sensitivity of leukemia cell line panel” value [8] of the same compound?
**A.** Its value is “ME-1 cells were the only cell line highly sensitive”.

**Q.** And the IC50 [9]?
**A.** Its IC50 is > 25000 nM.

**Q.** What about the “effect on CBFβ-RUNX1 association” value (CBFβ-RUNX1 binding) of the same compound?
**A.** The value was “only a modest effect”.

**Q.** What about the Kd (CBFβ-SMMHC) of the same compound?
**A.** Its Kd is 168 nM.

**Q.** And the IC50 [1]?
**A.** The IC50 was 260 ± 10 nM.

**Q.** What about the “median latency (survival)” value [10] of the same compound?
**A.** The value was 61 days.

**Q.** What about the “viability of normal karyotype AML samples” value [11] of the same compound?
**A.** The value was “not affected”.

**Q.** What about the “viability of inv(16) patient cells” value [12] of the same compound?
**A.** Its value is “reduced”.

**Q.** What about the “RUNX1 occupancy at CEBPA promoter” value ([13]; 1 μM, relative to DMSO) of the same compound?
**A.** Its value is 8 fold.

**Q.** And the “RUNX1 occupancy at CSF1R promoter” value ([13]; 1 μM, relative to DMSO)?
**A.** The value was 2.2 fold.

**Q.** What about the “RUNX1 occupancy at RUNX3 promoter” value ([13]; 1 μM, relative to DMSO) of the same compound?
**A.** Its value is 8 fold.

**Q.** What about the “RUNX1 occupancy at control loci” value [13] of the same compound?
**A.** The value was “no enrichment was observed”.

**Q.** What about the “half-life (t½)” value [2] of the same compound?
**A.** The value was 6.33 h.

**Q.** And the “stability of RUNX1, CBFβ, and CBFβ-SMMHC” value [14]?
**A.** The value was “not affected”.

**Q.** What about the “change in CFUs of CD34+ cord blood cells” value (CD34+ cord blood cells) of the same compound?
**A.** Its value is “no change”.

**Q.** What about the toxicity [15] of the same compound?
**A.** Its toxicity is “no evidence of toxicity”.

**Q.** For CBFβ-SMMHC, endogenous in ME-1 cells, which percent dissociation with AI-10-49 (1 μM, 6 hours) [16] is on record?
**A.** Its percent dissociation with AI-10-49 (1 μM, 6 hours) is 90%.
